Like-named read-outs stand apart in the source and are kept apart here.
Experiments:
[1] = cited from earlier work
[2] = target: human GABAAR α4β3δ (Homo sapiens, UniProt O14764+P28472+P48169); assay: Voltage-clamp, modulation of GABA EC10 response in Xenopus laevis oocytes; format: cell-based; conditions: maximum modulation of the GABA EC10 response, mean ± S.E.M. (n = 3)
How it was run: (§1)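 Human GABAAR subtypes expressed in Xenopus laevis oocytes. The GABA EC10 (the concentration giving 10% of the maximal GABA response) was determined for each oocyte. Test compound was pre-applied for 30 s, then co-applied with EC10 GABA. Response = (I GABA EC10 + modulator / I GABA EC10) × 100, where I = current. Concentration-effect data were fitted to a four-parameter logistic equation.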

[3] = target: human GABAAR α2β2γ2 (Homo sapiens, UniProt P18507+P47869+P47870); assay: Voltage-clamp, modulation of GABA EC10 response in Xenopus laevis oocytes; format: cell-based; conditions: maximum modulation of the GABA EC10 response, mean ± S.E.M. (n = 3)
human GABAAR α2β2γ2, sequence (P47869 29-451): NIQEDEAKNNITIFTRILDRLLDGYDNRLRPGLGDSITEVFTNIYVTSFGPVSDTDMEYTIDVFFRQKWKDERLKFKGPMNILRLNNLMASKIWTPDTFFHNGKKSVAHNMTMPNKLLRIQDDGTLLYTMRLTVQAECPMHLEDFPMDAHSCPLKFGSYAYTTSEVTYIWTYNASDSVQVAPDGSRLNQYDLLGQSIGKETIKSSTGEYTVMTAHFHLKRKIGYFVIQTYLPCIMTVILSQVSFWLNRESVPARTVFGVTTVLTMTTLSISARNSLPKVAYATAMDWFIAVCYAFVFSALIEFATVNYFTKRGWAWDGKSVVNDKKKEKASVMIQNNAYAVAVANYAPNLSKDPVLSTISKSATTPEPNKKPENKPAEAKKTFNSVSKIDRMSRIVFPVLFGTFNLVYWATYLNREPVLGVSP
human GABAAR α2β2γ2, sequence (P47870 26-512): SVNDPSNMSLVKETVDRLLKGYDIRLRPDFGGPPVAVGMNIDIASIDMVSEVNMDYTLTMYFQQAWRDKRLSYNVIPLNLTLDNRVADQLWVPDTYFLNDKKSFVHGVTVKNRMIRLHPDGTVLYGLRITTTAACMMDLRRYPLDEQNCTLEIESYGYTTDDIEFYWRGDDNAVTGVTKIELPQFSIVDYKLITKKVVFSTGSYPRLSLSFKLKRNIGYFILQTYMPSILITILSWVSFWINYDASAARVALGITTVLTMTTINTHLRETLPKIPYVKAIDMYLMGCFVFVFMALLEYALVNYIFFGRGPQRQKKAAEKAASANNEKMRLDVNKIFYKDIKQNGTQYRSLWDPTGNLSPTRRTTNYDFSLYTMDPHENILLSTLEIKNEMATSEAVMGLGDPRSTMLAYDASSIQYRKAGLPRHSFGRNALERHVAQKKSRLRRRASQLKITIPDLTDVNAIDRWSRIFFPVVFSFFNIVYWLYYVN
human GABAAR α2β2γ2, sequence (P18507 40-475): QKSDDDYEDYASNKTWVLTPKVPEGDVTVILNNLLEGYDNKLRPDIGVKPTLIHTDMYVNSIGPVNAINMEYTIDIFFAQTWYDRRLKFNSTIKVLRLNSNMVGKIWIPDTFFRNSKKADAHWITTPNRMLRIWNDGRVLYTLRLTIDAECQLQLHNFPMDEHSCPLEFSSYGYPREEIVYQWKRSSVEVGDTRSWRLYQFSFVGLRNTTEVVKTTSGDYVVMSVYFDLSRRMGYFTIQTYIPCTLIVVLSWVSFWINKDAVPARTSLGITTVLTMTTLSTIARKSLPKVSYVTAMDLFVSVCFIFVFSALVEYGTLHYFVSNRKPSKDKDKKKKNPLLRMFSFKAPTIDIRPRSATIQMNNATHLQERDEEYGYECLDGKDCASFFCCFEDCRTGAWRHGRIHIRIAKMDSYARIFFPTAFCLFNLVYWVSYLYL

[4] = target: human GABAAR α1β1γ2 (Homo sapiens, UniProt P14867+P18505+P18507); assay: Voltage-clamp, modulation of GABA EC10 response in Xenopus laevis oocytes; format: cell-based; conditions: maximum modulation of the GABA EC10 response, mean ± S.E.M. (n = 3)
human GABAAR α1β1γ2, sequence (P14867 28-456): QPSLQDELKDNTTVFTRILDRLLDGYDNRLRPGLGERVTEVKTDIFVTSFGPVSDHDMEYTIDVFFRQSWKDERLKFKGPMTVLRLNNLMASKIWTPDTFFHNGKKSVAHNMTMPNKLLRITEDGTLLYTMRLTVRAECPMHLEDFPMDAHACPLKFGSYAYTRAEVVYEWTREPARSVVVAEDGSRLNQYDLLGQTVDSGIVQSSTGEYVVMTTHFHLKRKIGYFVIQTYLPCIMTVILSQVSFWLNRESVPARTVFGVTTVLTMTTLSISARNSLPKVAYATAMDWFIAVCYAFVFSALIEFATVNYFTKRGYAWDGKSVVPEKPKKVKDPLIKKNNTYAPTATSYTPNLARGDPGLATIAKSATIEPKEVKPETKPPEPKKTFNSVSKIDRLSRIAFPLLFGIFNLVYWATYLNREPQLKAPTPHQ
human GABAAR α1β1γ2, sequence (P18505 26-474): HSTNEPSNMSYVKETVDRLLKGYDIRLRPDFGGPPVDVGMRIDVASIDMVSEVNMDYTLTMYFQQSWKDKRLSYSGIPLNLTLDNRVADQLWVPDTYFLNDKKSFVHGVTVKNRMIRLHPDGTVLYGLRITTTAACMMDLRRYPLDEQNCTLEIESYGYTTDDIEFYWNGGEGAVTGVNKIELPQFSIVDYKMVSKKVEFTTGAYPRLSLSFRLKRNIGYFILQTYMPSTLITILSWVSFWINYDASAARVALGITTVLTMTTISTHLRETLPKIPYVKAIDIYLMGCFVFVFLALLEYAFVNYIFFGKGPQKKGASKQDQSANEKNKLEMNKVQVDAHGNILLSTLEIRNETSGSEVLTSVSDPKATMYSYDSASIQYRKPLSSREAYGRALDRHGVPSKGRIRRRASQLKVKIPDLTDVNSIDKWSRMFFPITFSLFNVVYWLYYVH
human GABAAR α1β1γ2, sequence (P18507 40-475): as the sequence (P18507 40-475) above
How it was run: as §1

[5] = target: human GABAAR α1β2γ2 (Homo sapiens, UniProt P14867+P18507+P47870); assay: as above; format: cell-based; conditions: maximum modulation of the GABA EC10 response, mean ± S.E.M. (n = 3)
human GABAAR α1β2γ2, sequence (P14867 28-456): as the sequence (P14867 28-456) above
human GABAAR α1β2γ2, sequence (P47870 26-512): as the sequence (P47870 26-512) above
human GABAAR α1β2γ2, sequence (P18507 40-475): as the sequence (P18507 40-475) above
How it was run: as §1

[6] = rodents; ref Irwin et al., 2015; cited from earlier work
[7] = target: T1, human GABAAR α2β1γ2 (Homo sapiens, UniProt P18505+P18507+P47869); assay: Voltage-clamp, modulation of GABA EC10 response in Xenopus laevis oocytes; format: cell-based; conditions: maximum modulation of the GABA EC10 response, mean ± S.E.M. (n = 3)
T1 sequence (P47869 29-451): as the sequence (P47869 29-451) above
T1 sequence (P18505 26-474): as the sequence (P18505 26-474) above
T1 sequence (P18507 40-475): as the sequence (P18507 40-475) above

[8] = system: PPD; conditions: cited from earlier work
[9] = target: T1, human GABAAR α2β1γ2; conditions: value marked #, ref Hogenkamp et al. (2014) and Carter et al. (1997); cited from earlier work
[10] = system: hippocampal DGGNs; conditions: ref Modgil et al., 2017, cited from earlier work
[11] = system: acute migraine; conditions: in vivo; cited from earlier work
[12] = ref Harrison and Simmonds, 1984; cited from earlier work
[13] = system: GABAARs; conditions: ref Harrison and Simmonds, 1984; cited from earlier work
[14] = system: rodent seizure models; conditions: ref Hogenkamp et al., 2014; cited from earlier work
[15] = system: synaptic GABAARs; conditions: ref Wafford et al., 2009; Jensen et al., 2013; cited from earlier work
[16] = system: traumatic brain injury; conditions: ref Wright et al., 2014, Skolnick et al.; cited from earlier work
[17] = system: humans; conditions: 500 mg intravenously (iv.); ref Merryman et al., 1954; cited from earlier work
[18] = system: GABAARs; conditions: ref Parakala et al., 2019; cited from earlier work
[19] = target: synaptic (α1β2γ2) GABAARs (Mus musculus, UniProt P22723+P62812+P63137); assay: mIPSCs recorded from thalamic VB neurons in horizontal slice; format: cell-based; conditions: 1 μM, 10 min; VB neuron of P21 mouse, −70 mV
synaptic (α1β2γ2) GABAARs, sequence (P62812 28-455): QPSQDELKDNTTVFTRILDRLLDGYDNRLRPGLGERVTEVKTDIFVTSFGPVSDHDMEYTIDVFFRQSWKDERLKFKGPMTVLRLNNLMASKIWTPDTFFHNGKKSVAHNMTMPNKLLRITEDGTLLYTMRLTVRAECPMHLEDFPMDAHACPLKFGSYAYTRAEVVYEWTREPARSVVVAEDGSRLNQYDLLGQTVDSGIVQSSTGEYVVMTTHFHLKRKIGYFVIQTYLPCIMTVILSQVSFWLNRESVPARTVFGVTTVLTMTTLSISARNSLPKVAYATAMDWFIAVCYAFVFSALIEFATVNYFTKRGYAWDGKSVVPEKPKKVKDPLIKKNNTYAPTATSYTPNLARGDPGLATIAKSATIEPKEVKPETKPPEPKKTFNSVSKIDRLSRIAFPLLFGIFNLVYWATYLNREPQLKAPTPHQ
synaptic (α1β2γ2) GABAARs, sequence (P63137 25-512 limits assumed): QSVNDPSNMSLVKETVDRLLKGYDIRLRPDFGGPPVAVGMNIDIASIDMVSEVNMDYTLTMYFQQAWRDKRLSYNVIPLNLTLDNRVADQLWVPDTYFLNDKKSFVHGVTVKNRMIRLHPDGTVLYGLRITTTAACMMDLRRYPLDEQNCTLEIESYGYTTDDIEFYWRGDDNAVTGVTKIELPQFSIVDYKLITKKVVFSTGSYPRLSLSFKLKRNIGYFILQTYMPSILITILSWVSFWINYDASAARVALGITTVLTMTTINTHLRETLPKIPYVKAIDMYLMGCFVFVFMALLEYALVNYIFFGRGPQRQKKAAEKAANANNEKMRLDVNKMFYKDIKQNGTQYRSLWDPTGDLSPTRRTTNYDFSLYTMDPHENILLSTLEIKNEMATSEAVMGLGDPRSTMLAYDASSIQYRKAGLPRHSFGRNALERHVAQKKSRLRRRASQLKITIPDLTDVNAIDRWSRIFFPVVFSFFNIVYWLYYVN
synaptic (α1β2γ2) GABAARs, sequence (P22723 39-474): as the sequence (P18507 40-475) above
How it was run: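 GABAAR mIPSCs were recorded at −70 mV from thalamic VB neurons in horizontal slices from P21 mice. Recordings were made under control conditions and after 10 min of test compound at 1 μM. mIPSC decay was examined.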

[20] = target: extrasynaptic (α4β2δ) GABAARs (Mus musculus, UniProt P22933+P63137+Q9D6F4); assay: Tonic current; format: cell-based; conditions: 1 μM; VB neuron of P21 mouse; reversed by bicuculline 20 μM
How it was run: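 Holding current was taken from the same −70 mV VB neuron recordings in P21 mouse horizontal slices. All-points histograms of holding current were compared under control, after test compound (1 μM), and after co-application of bicuculline (20 μM).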

[21] = system: patients with moderate to severe major depressive disorder; conditions: oral treatment for 14 days; ref Gunduz-Bruce et al., 2019; cited from earlier work

human GABAAR α4β3δ, sequence (P48169 36-554): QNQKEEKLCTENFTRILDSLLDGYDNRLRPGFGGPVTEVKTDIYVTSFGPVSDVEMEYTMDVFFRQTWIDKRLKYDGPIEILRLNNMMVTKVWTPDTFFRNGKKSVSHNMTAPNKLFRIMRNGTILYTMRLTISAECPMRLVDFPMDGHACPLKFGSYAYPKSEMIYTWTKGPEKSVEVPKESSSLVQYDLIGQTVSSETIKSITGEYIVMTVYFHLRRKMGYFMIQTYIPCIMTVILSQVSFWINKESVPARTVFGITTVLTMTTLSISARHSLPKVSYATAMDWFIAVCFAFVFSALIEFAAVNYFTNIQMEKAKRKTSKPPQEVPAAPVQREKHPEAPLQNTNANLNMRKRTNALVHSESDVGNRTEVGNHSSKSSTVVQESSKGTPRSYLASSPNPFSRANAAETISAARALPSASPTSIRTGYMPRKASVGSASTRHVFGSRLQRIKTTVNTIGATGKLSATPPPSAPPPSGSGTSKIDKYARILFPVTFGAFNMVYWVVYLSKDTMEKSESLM
human GABAAR α4β3δ, sequence (P28472 26-473): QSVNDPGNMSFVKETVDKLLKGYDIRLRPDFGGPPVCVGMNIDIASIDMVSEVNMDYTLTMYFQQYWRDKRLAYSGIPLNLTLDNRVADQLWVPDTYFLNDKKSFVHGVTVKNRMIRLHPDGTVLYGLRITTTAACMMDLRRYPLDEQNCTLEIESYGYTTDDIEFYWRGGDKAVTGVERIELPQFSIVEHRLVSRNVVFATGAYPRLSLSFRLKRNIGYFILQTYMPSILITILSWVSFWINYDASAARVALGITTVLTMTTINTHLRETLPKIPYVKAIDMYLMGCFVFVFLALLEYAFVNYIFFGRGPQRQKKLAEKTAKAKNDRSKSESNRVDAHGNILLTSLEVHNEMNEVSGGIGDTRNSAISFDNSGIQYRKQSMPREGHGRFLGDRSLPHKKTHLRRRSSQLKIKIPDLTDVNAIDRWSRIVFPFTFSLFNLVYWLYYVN
human GABAAR α4β3δ, sequence (O14764 25-452): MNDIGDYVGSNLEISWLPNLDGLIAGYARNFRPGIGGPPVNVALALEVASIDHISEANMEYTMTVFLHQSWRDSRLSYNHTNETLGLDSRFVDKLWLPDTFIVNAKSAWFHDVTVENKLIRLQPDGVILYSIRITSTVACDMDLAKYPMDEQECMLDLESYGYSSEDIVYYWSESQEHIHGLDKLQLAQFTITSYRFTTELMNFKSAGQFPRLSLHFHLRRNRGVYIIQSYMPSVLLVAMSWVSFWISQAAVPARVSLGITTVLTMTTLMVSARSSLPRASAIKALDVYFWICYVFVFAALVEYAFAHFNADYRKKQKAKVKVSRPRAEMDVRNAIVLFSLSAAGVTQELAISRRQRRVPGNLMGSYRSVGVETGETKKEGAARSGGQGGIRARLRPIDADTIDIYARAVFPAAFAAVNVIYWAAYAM

## CCOC(=O)Nc1ccc(NCc2c(C)cc(C)cc2C)cc1N [AA29504]
[1]; ref Hoestgaard-Jensen et al., 2010
  ratio of brain to plasma levels: favorable ratio of brain to plasma levels

## CC(=O)[C@H]1CC[C@H]2[C@@H]3CC[C@H]4C[C@H](O)CC[C@]4(C)[C@H]3CC[C@]12C [AlloP, 5α-pregnan-3α-ol-20-one]
[2]
  Max Mod ± SEM: 1401 ± 88 % control
[3]
  Max Mod ± SEM: 485 ± 257 % control
[4]
  Max Mod ± SEM: 817 ± 62 % control
[5]
  Max Mod ± SEM: 909 ± 68 % control
[6]
  brain concentration relative to that in plasma: 3 ×
[7]
  Max Mod ± SEM: 878 ± 211 % control

## CC(=O)[C@H]1CC[C@H]2[C@@H]3CC[C@H]4C[C@](C)(O)CC[C@]4(C)[C@H]3CC[C@]12C [Ganaxolone, 3alpha-hydroxy-3beta-methyl-5alpha-pregnan-20-one]
[2]
  Max Mod ± SEM: 1710 ± 534 % control
[3]
  Max Mod ± SEM: 646 ± 254 % control
[8]; oral (p.o) dose of 1175 mg once per day for 28 days, ref trade press
  outcome in PPD, preliminary findings: not meeting primary endpoints
[4]
  Max Mod ± SEM: 1006 ± 241 % control
[5]
  Max Mod ± SEM: 1151 ± 367 % control
[9]
  Max Mod ± SEM: 700 ± 50^# % control
[10]; in contrast to allopregnanolone
  sustained enhancement of tonic conductance: did not produce a sustained enhancement
[10]
  acute effect on tonic current: acutely increased the tonic current
[11]
  outcome in phase II trials, acute migraine: failed to demonstrate efficacy

## CC(=O)[C@H]1CC[C@H]2[C@@H]3CC[C@H]4C[C@@H](O)CC[C@]4(C)[C@H]3C(=O)C[C@]12C [betaxalone]
[12]
  behavioural effect: behaviourally inert
[13]
  effect on GABAARs: no effect

## C[C@@]1(O)CC[C@@]2(C)[C@@H](CC[C@@H]3[C@@H]2CC[C@]2(C)[C@@H](c4cc(CO)on4)CC[C@@H]32)C1 [UCI-50027, 3-[3α-hydroxy-3β-methyl-5α-androstan-17β-yl]-5-(hydroxymethyl)isoxazole]
[2]
  Max Mod ± SEM: 919 ± 229 % control
[3]
  Max Mod ± SEM: 595 ± 176 % control
[4]
  Max Mod ± SEM: 472 ± 84 % control
[5]
  Max Mod ± SEM: 587 ± 91 % control
[14]
  anticonvulsant/anxiolytic therapeutic index: greater anticonvulsant/anxiolytic therapeutic index than ganaxolone
[7]
  Max Mod ± SEM: 277 ± 47 % control

## O=C(Nc1c(-c2cccs2)nc2ccccn12)c1ccc(Cl)cc1 [DS2]
[15]
  activity on synaptic GABAARs: no activity
[1]; ref Wafford et al., 2009, Jensen et al., 2013
  CNS penetration: poor CNS penetration

## CC(=O)[C@H]1CC[C@H]2[C@@H]3CCC4=CC(=O)CC[C@]4(C)[C@H]3CC[C@]12C [progesterone]
[16]
  outcome in phase III trials, moderate to severe traumatic brain injury: failed to meet primary criteria
[17]
  effect in humans: anesthetic effect

## C=C[C@]12CCC(=O)C=C1CC[C@H]1[C@@H]3CC[C@H](C(C)=O)[C@@]3(C)CC[C@@H]12 [ORG OD 02-0]
[18]
  direct interaction with GABAARs: no direct interaction with GABAARs

## C[C@@]1(O)CC[C@H]2[C@H](CC[C@@H]3[C@@H]2CC[C@]2(C)[C@@H](C(=O)Cn4cc(C#N)cn4)CC[C@@H]32)C1 [SAGE-217, 3alpha-Hydroxy-3beta-methyl-21-(4-cyano-1H-pyrazol-1’-yl)-19-nor-5beta-pregnan-20-one]
[2]
  Max Mod ± SEM: 783 ± 122 % control
[3]
  Max Mod ± SEM: 1355 ± 173 % control
[19]
  duration of miniature inhibitory postsynaptic currents (mIPSCs): greatly prolong
[20]
  tonic current: enhance the tonic current
[8]; 30 mg p.o. once a day for 14 days, reported by Sage
  outcome of phase II study: positive results
[21]
  depressive symptoms: effective in reducing depressive symptoms
  main side effects: dizziness and somnolence/sedation
[4]
  Max Mod ± SEM: 488 ± 33 % control
[5]
  Max Mod ± SEM: 823 ± 353 % control
[7]
  Max Mod ± SEM: 851 ± 93 % control

— paper PMC7231973 (Neurobiology of Stress, 2019)
